Screening data: PubChem BioAssay, Johns Hopkins Ion Channel Center
Most compounds without a hit are left out; they make up all but 3.5% or so of the library.
MrgX1 PAM = human MrgX1 positive allosteric modulation, primary screen; Q96LB2; MrgX1-HEK293, Fluo-4 calcium flux, FDSS; active compounds read high; B-score at 10 µM; 0.63% of 310,000 active;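 active = plate-corrected calcium response at least 3 library SD above typical, normal starting fluorescence, not activating the receptor alone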;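 note: compound read alongside a low EC10 to EC30 dose of BAM8-22 agonist; peak minus trough fluorescence over baseline measured at the second addition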
Target sequence (Q96LB2 whole entry, looked up): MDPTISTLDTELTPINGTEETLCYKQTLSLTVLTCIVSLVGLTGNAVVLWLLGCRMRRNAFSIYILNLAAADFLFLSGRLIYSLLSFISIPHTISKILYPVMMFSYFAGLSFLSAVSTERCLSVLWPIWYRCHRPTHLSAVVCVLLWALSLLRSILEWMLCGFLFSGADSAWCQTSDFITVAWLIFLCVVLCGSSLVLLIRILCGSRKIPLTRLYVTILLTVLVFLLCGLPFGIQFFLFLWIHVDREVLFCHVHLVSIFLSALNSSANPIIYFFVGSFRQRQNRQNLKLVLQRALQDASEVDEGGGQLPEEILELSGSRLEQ
RGS4 block = human RGS4 inhibition | HEK293 M3R/RGS4 inducible, Fluo-4 calcium flux; active compounds read high; triggered by carbachol at its EC20 | B-score at 10 µM | P49798 | 0.45% of 310,000 active;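 active = B-score, a plate-corrected calcium signal, over three deviations above library mean, with baseline fluorescence within five deviations of library mean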;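 note: RGS4 expression induced by doxycycline in cells with stable M3 receptor; B-score is computed from the integrated fluorescence ratio over baseline after carbachol; higher B-score means a larger calcium signal and so more RGS4 inhibition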
MrgX1 ag = agonists of human MrgX1 receptor; B-score at 10 µM; MrgX1-HEK293 cells, Fluo-4 calcium fluorescence, agonist mode; active compounds read high; Q96LB2; 0.44% of 310,000 active; AID 588627;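 active = calcium response B-score plate-corrected fluorescence ratio at least 3 library SD, with starting fluorescence B-score inside 5 SD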
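Material: MrgX1-expressing HEK293 cells; input: 15,000 cells per well; doses: test compound given as first of three sequential additions; schedule: overnight plating before 1 h dye loading; technique: Fluo-4 NW calcium-flux fluorescence, kinetic read; evaluation: baseline-normalised fluorescence change ratio, B-scored; control set: plate-wise positive and negative controls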
RGS4 pot = potentiators or activators of RGS4; HEK293 M3R/inducible RGS4, carbachol calcium flux Fluo4; active compounds read low; B-score at 10 µM; 0.92% of 310,000 active; AID 463111;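 active = B-score of the integrated calcium signal more than 4 SD below the library mean, with starting fluorescence not abnormally high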;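 note: negative B-score means reduced calcium response which marks RGS4 activation or potentiation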
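Material: M3R-expressing HEK293 line, RGS4 induced by doxycycline | Schedule: Overnight RGS4 induction, 30 min dye load 37 °C, 20 min compound RT | Measured by: Fluo4 fluorescence kinetic imaging of calcium | Read-out: Integrated calcium ratio converted to B score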
MrgX1 antag = blocks BAM8-22 activation of human MrgX1 receptor; AID 588676; Q96LB2; 1.3% of 310,000 active; MRGX1-HEK293 calcium flux, Fluo-4, BAM8-22 antagonism; active compounds read low; B-score at 10 µM;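 active = calcium-response B-score plate-corrected more than 3 library SD below zero, starting fluorescence within 5 deviations, no agonist response on first addition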;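 note: peak minus trough fluorescence over baseline after final BAM8-22 challenge near maximal dose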
Starred values were filed as active, the others as inactive; i = inactive; . = no result given.

SMILES	MrgX1 PAM	RGS4 block	MrgX1 ag	RGS4 pot	MrgX1 antag
CCCCC(CC)CN=C(N)NC(N)=NCCCCCCN=C(N)NC(N)=NCC(CC)CCCC (stereo unspecified)	i	.	170*	.	i
O=C(c1ccc(=O)n(Cc2ccc(Cl)c(Cl)c2)c1)N1CCOCC1	i	i	i	i	-7.4*
CCN1C(=O)N(CN2CCOCC2)C2C1N(CN1CCOCC1)C(=O)N2CC (stereo unspecified)	i	i	i	i	i
COc1c(CC=C(C)C)cc(C2CC(=O)c3c(O)cc(O)cc3O2)cc1CC=C(C)C (stereo unspecified)	i	i	i	-8.3*	i
N#Cc1ccc(C(=O)CSc2n[nH]c(=O)n2Cc2ccco2)cc1	i	i	i	i	i
CCOC(=O)c1cc(CC)sc1NC(=O)c1ccc([N+](=O)[O-])c(N2CCOCC2)c1	i	i	i	i	i
Nc1nc(N2CCN(c3ccc(Cl)cc3)CC2)n[nH]1	i	i	i	i	i
O=C(O)c1cccc(-c2ccc(/C=C3/SC(=Nc4ccccc4)N(Cc4cccnc4)C3=O)o2)c1	i	i	i	i	-5.1*
COc1ccc(NC(=O)Cc2nnc(SCC(=O)NC3CCCC3)n2C)cc1	i	i	i	i	i
O=S(=O)(c1ccc(Cl)c(Cl)c1)c1snnc1-c1ccccc1	.	i	.	-7.3*	.
Cc1nnc(SCC(=O)c2ccccc2)n1Cc1ccccc1	i	i	i	i	i
COc1cc(/C(C)=C/c2ccccc2)c2c(c1)oc1ccccc12	9*	i	i	i	i
Cc1ccc(S(=O)(=O)NC2=NCN(CC(=O)O)CN2)cc1	i	i	i	i	i
CC/C(=N/NC(=O)c1ccc2c(c1)OCO2)c1ccccc1O	i	i	i	i	i
Cc1[nH]n(-c2ccccc2)c(=O)c1C(C[N+](=O)[O-])c1ccccc1Cl (stereo unspecified)	i	i	46*	i	i
Fc1cnc(N/N=C/c2ccc(-c3ccc(Br)cc3)o2)nc1N1CCOCC1	i	i	i	-7.8*	i
COc1cccc(/C=N/NC(=O)N/N=C/c2cccc(OC)c2O)c1O	i	i	i	-7.9*	i
CCN(CCCc1ccccc1)CCCc1ccccc1	i	i	i	i	i
CCN(Cc1ccccc1)S(=O)(=O)c1ccc(C(=O)N(CCCN(C)C)c2nc3c(C)c(C)ccc3s2)cc1	i	i	i	i	-6.7*
CC(=O)Nc1ccc(-c2csc(Nc3ccc(Cl)cn3)n2)cc1	7.2*	i	i	i	i
Cc1c(Br)c([N+](=O)[O-])nn1C(C)C(=O)Nc1c(C)n(C)n(-c2ccccc2)c1=O (stereo unspecified)	i	i	i	i	i
CCOc1ccc(NC(=O)C(NC(=O)C2CCC(C)CC2)C(C)C)cc1 (stereo unspecified)	i	i	i	-7*	i
COc1ccc(NC(=O)/C(C#N)=C\c2ccc(Br)o2)cc1	i	i	i	i	i
CCN(CC)c1ccc(N2C(=O)/C(=C/c3cccnc3)SC2=S)cc1	i	i	i	i	i
C/C(=N/NC(=O)c1ccc(C(C)(C)C)cc1)c1ccccn1	i	8.5*	i	i	i
SMILES	MrgX1 PAM	RGS4 block	MrgX1 ag	RGS4 pot	MrgX1 antag
Nc1nc(-c2ccccn2)nc(N)c1Cc1c(F)cccc1Cl	i	i	i	i	i
Cc1nnc2sc(SCc3ccc(Cl)cc3)nn2c1=O	i	i	i	i	-6.6*
CSc1cccc(NC(=O)C2CCCN(S(=O)(=O)c3cccs3)C2)c1 (stereo unspecified)	i	i	i	i	i
Cc1ccc2nc(SCC(=O)O)nc(C)c2c1	i	i	i	i	i
CC(=O)c1ccc(S(=O)(=O)NCc2ccc(C(=O)NCC(c3ccccc3)N(C)C)cc2)cc1 (stereo unspecified)	i	i	i	i	i
CCOc1c(C=C(C#N)C#N)c2ccccc2n1CC	i	i	i	i	-5.4*
COC(=O)c1ccc2c(C)c(C(C)(C)O)[nH]c2c1	i	i	i	i	i
CNC(=O)c1ccc(-c2sc3nc(N4CCOCC4)c4c(c3c2N)CCCC4)o1	12*	i	i	i	i
